Experimental data from ChEMBL document CHEMBL1139347, “Total synthesis and cytoprotective properties of dykellic acid” (J Med Chem, 2009).
Activity calls are given as the source filed them. The calls are words filed in the database; no cut-off is given here.

Tests used:
U-937 [1] = test: Cytoprotective activity against 1.5 uM etoposide-induced cell death in human U937 cells pretreated for 5 hrs measured after 24 hrs by cell flow cytometry using propidium iodide staining relative to control; type: functional, cell-based
Method in brief: (§1)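 U-937 suspension cells preincubated 5 h across a concentration range, then challenged with etoposide (final 1.5 µM) or rotenone (final 5 µM). Death scored 24 h later by propidium iodide staining and flow cytometry. Percent protection derived from live-cell fraction relative to vehicle-only and toxin-only controls. SDM from n = 3, each run in triplicate.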

U-937 [2] = test: Cytoprotective activity against 20 uM rotenone-induced intracellular ROS production in human U937 cells at 100 uM pretreated for 5 hrs by dihydroethidium dye reduction assay; type: functional, cell-based
Method in brief: (§2)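 U-937 cells exposed 5 h to a range of test concentrations or α-tocopherol (100 µM), then rotenone added (final 20 µM). After 40 min, dichlorodihydrofluorescein diacetate (peroxides) or dihydroethidium (superoxide, forming ethidium) added, and cellular fluorescence read by flow cytometry. Compared with vehicle+rotenone control. SDM from n = 3, each in triplicate.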

U-937 [3] = test: Cytoprotective activity against 5 uM rotenone-induced cell death in human U937 cells pretreated for 5 hrs measured after 24 hrs by cell flow cytometry using propidium iodide staining relative to control; type: functional, cell-based; method in brief: as §1
U-937 [4] = test: Cytoprotective activity against 50 uM N-methyl-N'-nitro-N-nitrosoguanidine-induced cell death in human U937 cells pretreated for 5 hrs measured after 24 hrs by cell flow cytometry using propidium iodide staining relative to control; type: functional, cell-based
Method in brief: (§3)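 Protection of U-937 cells against H2O2 or MNNG: 5 h preincubation with a range of concentrations before toxin addition, then viability measured after 24 h by propidium iodide staining and flow cytometry. Reported as percent protection versus vehicle-only and toxin-only control cells.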

U-937 [5] = test: Cytoprotective activity against 50 uM H2O2-induced cell death in human U937 cells pretreated for 5 hrs measured after 24 hrs by cell flow cytometry using propidium iodide staining relative to control; type: functional, cell-based; method in brief: as §3
U-937 [6] = test: Antiapoptotic activity in human U937 cells assessed as reduction of 1.5 uM etoposide-induced caspase-3/7 like activity pretreated for 5 hrs measured after 24 hrs relative to control; type: functional, cell-based
Method in brief: (§4)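 U-937 cells pretreated 5 h with Z-VAD-fmk (100 nM) or a range of test concentrations, then etoposide added (final 1.5 µM) for 24 h. Cells moved to caspase assay buffer, lysed, and given Ac-DEVD-pNA (final 200 µM). pNA release per minute read at 405 nm. DMSO 1% in all wells. Vehicle+etoposide set to 1.0, vehicle alone set to 0. Triplicate, representative of three experiments.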

U-937 [7] = test: Antiapoptotic activity in human U937 cells assessed as reduction of 1.5 uM etoposide-induced caspase-3/7 like activity at 100 nM pretreated for 5 hrs measured after 24 hrs relative to control; type: functional, cell-based; method in brief: as §4
Caspase-3 (Homo sapiens) = target: T1, Caspase-3 (Homo sapiens) (UniProt P42574); test: Inhibition of recombinant caspase 3 activity expressed in Escherichia coli BL21 (DE3) assessed as p-nitroaniline release using Ac-DEVD-pNA substrate up to 100 uM
T1 sequence (whole entry): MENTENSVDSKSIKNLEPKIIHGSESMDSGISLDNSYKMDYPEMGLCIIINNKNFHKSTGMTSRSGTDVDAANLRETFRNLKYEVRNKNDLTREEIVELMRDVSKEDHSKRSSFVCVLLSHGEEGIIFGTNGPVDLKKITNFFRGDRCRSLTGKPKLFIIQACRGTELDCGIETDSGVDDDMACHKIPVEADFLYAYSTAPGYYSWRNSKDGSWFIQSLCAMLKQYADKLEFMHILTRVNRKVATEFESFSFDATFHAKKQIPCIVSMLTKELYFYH
Method in brief: (§5)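 Recombinant purified caspase-3, -6, -7 and -8 were run as full Michaelis-Menten curves (velocity vs substrate concentration) at several test concentrations up to 100 µM. Hydrolytic pNA release was followed from enzyme-specific tetrapeptide substrates: Ac-DEVD-pNA for caspase-3 and -7, Ac-VEID-pNA for caspase-6, Ac-IETD-pNA for caspase-8. Kinetics given as kcat/KM.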

Caspase-6 (Homo sapiens) = target: T2, Caspase-6 (Homo sapiens) (UniProt P55212); test: Inhibition of recombinant caspase 6 activity expressed in Escherichia coli BL21 (DE3) assessed as p-nitroaniline release using Ac-VEID-pNA substrate up to 100 uM; method in brief: as §5
T2 sequence (whole entry): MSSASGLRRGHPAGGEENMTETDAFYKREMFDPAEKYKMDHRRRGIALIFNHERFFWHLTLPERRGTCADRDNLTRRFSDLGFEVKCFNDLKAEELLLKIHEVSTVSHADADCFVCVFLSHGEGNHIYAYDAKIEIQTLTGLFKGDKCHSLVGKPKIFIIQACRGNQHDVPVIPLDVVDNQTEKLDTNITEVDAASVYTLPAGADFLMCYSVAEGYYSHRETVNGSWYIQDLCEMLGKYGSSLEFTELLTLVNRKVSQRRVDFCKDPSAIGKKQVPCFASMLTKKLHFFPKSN

Caspase-7 (Homo sapiens) = target: T3, Caspase-7 (Homo sapiens) (UniProt P55210); test: Inhibition of recombinant caspase 7 activity expressed in Escherichia coli BL21 (DE3) assessed as p-nitroaniline release using Ac-DEVD-pNA substrate up to 100 uM; method in brief: as §5
T3 sequence (whole entry): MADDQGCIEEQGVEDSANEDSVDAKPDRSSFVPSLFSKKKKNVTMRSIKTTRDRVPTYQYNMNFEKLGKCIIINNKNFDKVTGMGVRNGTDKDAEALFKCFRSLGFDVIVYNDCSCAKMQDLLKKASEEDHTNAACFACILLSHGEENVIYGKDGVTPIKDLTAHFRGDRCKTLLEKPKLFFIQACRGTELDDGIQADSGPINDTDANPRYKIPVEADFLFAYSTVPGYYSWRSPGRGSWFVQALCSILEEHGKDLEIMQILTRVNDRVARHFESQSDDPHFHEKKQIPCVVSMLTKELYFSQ

Caspase-8 (Homo sapiens) = Caspase-8 (Homo sapiens) (UniProt Q14790); test: Inhibition of recombinant caspase 8 activity expressed in Escherichia coli BL21 (DE3) assessed as p-nitroaniline release using Ac-IETD-pNA substrate up to 100 uM; method in brief: as §5
Caspase-8 (Homo sapiens), sequence (Q14790 217-374 limits assumed): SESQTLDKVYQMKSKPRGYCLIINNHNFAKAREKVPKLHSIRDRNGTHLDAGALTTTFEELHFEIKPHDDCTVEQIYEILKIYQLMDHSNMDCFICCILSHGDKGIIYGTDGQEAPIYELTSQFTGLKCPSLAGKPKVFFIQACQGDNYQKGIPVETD
Caspase-8 (Homo sapiens), sequence (Q14790 385-479 limits assumed): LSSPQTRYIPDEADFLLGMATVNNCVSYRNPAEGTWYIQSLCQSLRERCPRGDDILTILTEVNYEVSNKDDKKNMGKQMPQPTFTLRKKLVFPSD

U-937 [8] = test: Cytoprotective activity against 20 uM rotenone-induced intracellular ROS production in human U937 cells at 100 uM pretreated for 5 hrs by 2,7-dichlorodihydrofluorescein dye reduction assay; type: functional, cell-based; method in brief: as §2

With `C=C1C=CC(=O)OC1/C=C/CCC` (centres undefined) the Activity (U-937 [1]) was “inactive”.
With `C=C1C=CC(=O)OC1CCCCC` (centres undefined) the Activity (U-937 [1]) was “inactive”.
`C=C1C=C(CCC(=O)OC)C(=O)OC1/C=C/C=C/C` (centres undefined) was tested, and the Activity (U-937 [1]) was “inactive”.
For `C=C1C=C(CCC(=O)O)C(=O)OC1/C=C/C=CC` (centres undefined), the Activity (U-937 [1]) was “Active”.
With `C=C1C=C(CCC(=O)O)C(=O)OC1/C=C/C=C/C` (centres undefined) the Activity (U-937 [2]) was “inactive”, the Activity (U-937 [3]) was “Dose-dependent effect” and the Activity (U-937 [4]) was “Dose-dependent effect”. For the same molecule, the Activity (U-937 [5]) was “inactive”, the Activity (U-937 [6]) was “Active” and the Activity (U-937 [7]) was “inactive”. For the same molecule, the Activity (Caspase-3 (Homo sapiens)) was “inactive”, the Activity (Caspase-6 (Homo sapiens)) was “inactive” and the Activity (Caspase-7 (Homo sapiens)) was “inactive”. The Activity (Caspase-8 (Homo sapiens)) was “inactive” and the Activity (U-937 [8]) was “inactive”.
For `C=C1C=CC(=O)OC1/C=C/C=C/C` (centres undefined), the Activity (U-937 [1]) was “inactive”.
For `C=C1C=C(CCC(=O)OC)C(=O)OC1CCCCC` (centres undefined), the Activity (U-937 [1]) was “inactive”.
With `Cc1c(C)c2c(c(C)c1O)CC[C@@](C)(CCC[C@H](C)CCC[C@H](C)CCCC(C)C)O2` the Activity (U-937 [2]) was “Active” and the Activity (U-937 [8]) was “Active”.
